# Source: PubChem BioAssay
# The entries come from a sample that favours hits as a whole.
# DAT uptake mod – changed hDAT dopamine uptake under cocaine IC80, either direction, primary screen, cocaine antagonist project, cell-based, LLC-PK1 hDAT, [14C]-dopamine uptake, MLSMR; LLC-PK1 hDAT cells, [14C]-dopamine uptake with cocaine IC80; actives deviate in either direction; Sodium-dependent dopamine transporter (Homo sapiens), Q01959; B-score at 10 µM; AID 449768, 2010; hit rate 1.3% among 110,000;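 active means Z score or B-score, a plate-position-corrected score, falls beyond the plate's 99.7% confidence bounds, in either direction; inactive means both scores lie inside the 99.7% bounds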;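 further: scored against the spread of the other compound wells on the same plate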
# E coli RNAP – E. coli RNAP inhibitors, biochemical; hit rate 0.2% among 62,000; E. coli RNA polymerase, fluorescence transcription assay; inhibition, %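 (tested at 10 µM)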; AID 559, 2006; DNA-directed RNA polymerase subunit beta (Escherichia coli (strain K12)), P0A8V2; in the data active means inhibition above about 20%;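 further: 0% = enzyme without compound and 100% = no enzyme blank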
# AP complement – alternative complement pathway inhibitors, primary screen, biochemical, ELISA, human serum, orthogonally pooled compounds. AID 1235, 2008. LPS-coated ELISA, C3 deposition; tested in compound mixtures. hit rate 0.08% among 62,000. inhibition, % at 5 µM;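 active means inhibition above 30% in each of the two pooled mixtures holding the compound, so the lower value exceeds 30%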;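 further: 0% = serum in Mg-EGTA without compound and 100% = EDTA serum blank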
#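 Test system: human serum alternative complement pathway, C3 deposition on LPS-coated wells; also added: Plate-bound LPS; doses: 5 µM per compound in ten-compound mixtures; schedule: 1 h at 37 °C; detection: Anti-C3 ELISA, OD 450 nm; evaluation: percent inhibition of C3 deposition onto LPS; repeats: two pool placements per compound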
# HEK293 NFkB inh – inhibitors of PMA/ionomycin-induced NF-kB reporter, primary screen, antigen receptor NF-kB inhibitor project, cell-based, HEK-293 luciferase reporter, luminescence | hit rate 0.21% among 62,000 | inhibition, % at 3 µM | HEK-293 NF-kB luciferase reporter;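 active means inhibition above the mean of all tested compounds plus 3 SD, cut at about 40% in these data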;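 further: 0% = stimulated DMSO wells and 100% = 10 µM reference inhibitor 5653914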
#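 Material: HEK-293 cells with stable firefly luciferase reporter driven by four HIV NF-kB elements / Also added: PMA plus ionomycin mix as NF-kB-activating stimulus / Compound dosing: 3 µM once, 0.30% DMSO / Times: 1 h pretreatment, 16 h stimulation, 37 °C / Signal: luminescence / Evaluation: per-plate % inhibition versus controls / Benchmarks: DMSO and 10 µM reference inhibitor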
# D1 allo mod – D1 CRE-luciferase signal change, two-sided – cell-based, HEK293 D1, dopamine EC30, D1 allosteric modulator project, primary screen. D(1A) dopamine receptor (Homo sapiens), P21728. dopamine EC30 potentiation; actives deviate in either direction. B-score at 10 µM. hit rate 5.9% among 58,000. AID 641, 2007;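 active means luminescence count or its row- and column-corrected plate score outside the 99.7% band of the plate's sample wells, on either side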
# Target sequence (P21728 whole entry, looked up): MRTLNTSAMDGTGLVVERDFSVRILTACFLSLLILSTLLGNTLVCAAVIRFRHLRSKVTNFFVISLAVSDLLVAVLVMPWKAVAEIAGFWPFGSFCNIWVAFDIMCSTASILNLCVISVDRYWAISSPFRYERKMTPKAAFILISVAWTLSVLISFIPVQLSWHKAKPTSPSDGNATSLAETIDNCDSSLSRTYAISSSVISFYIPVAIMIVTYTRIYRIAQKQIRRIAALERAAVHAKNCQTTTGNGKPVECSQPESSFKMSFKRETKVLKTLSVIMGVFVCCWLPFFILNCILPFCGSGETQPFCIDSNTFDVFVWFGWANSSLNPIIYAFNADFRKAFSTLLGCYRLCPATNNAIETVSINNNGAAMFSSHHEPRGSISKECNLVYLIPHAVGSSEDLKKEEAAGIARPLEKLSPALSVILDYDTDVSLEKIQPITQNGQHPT
# D1 PAM confirm – D1 receptor positive allosteric modulators, retest, confirmation, cell-based, HEK293 D1, CRE-luciferase, duplicate | shares compounds with D1 allo mod | dopamine EC30 potentiation; hits give high values | luminescence at 10 µM | hit rate 88% among 2,200 | AID 642, 2007;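 active means luminescence in either of two replicates above the same-plate mean plus 3 SD of the low-dose dopamine control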
# D1 no dopamine – D1 receptor agonism without dopamine, confirmation, mechanism study for D1 allosteric modulator project, cell-based, HEK293 D1, CRE-luciferase, secondary assay 1; shares compounds with D1 allo mod; luminescence, no dopamine; hits give high values; luminescence at 10 µM; hit rate 0.8% among 1,900; AID 646, 2007; in the data active means luminescence above about 3900
# Isoprot counter – isoproterenol response counter-screen activity for D1 modulators; shares compounds with D1 allo mod; HEK293 D1 CRE-luciferase, isoproterenol EC30 counter-screen; calls only at 10 µM; hit rate 63% among 2,200;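 active means luminescence in either replicate above plate mean of wells with a partly effective reference agonist dose plus 3 SD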;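 further: isoproterenol raises cAMP through native beta-adrenoceptor Gs so signal bypasses D1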
# * = called active by the depositor; i = inactive; / = no result shown; + = active, no number.
SMILES,DAT uptake mod,E coli RNAP,AP complement,HEK293 NFkB inh,D1 allo mod,D1 PAM confirm,D1 no dopamine,Isoprot counter
O=C1C(=O)c2ccc(-c3ccccc3)cc2-c2ccccc21,0.0225,/,/,/,/,/,/,/
Cc1cc(C)n(-c2nc3c(c(=O)[nH]c(=O)n3C)n2Cc2cccc(Br)c2)n1,0.438,2.4,-11.3,13.3,1.08,/,/,/
COC(=O)c1ccccc1NC(=O)c1ccc(NS(C)(=O)=O)cc1,0.437,9.9,8.8,11.2,8*,9992*,1724,+
Cc1ccc2c(c1)-c1cc(C)nn1C(c1ccc3c(c1)OCO3)N2 (stereo unspecified),/,4.5,4.5,-1.5,5.33*,12540*,1584,+
CCc1ccc2oc(=O)cc(CN3CCOCC3)c2c1,0.485,3.2,-2.0,0.9,5.92*,13788*,1736,i
CCN1CCN(C(=O)c2nn(-c3ccc(C)cc3)c(=O)c3c2c2ccccc2n3C)CC1,-0.0951,6.9,-7.5,14.8,4.77*,5812,/,i
Nc1ccc(O)c(-c2nc3ccccc3s2)c1,-0.00833,0.9,14.1,-6.6,-0.342,/,/,/
O=C1NC[C@H](c2ccccc2)N(CCc2cccc3ccccc23)C1=O,0.423,/,/,/,/,/,/,/
O=C(NCCCN1CCN(c2cccc(Cl)c2)CC1)C1CCC(=O)N1Cc1ccccc1Cl (stereo unspecified),/,4.0,13.5,4.9,-1.45,/,/,/
CC1(C)Cc2ccccc2/C(=C/C(=O)N2CCCCCC2)N1,0.718,/,/,/,/,/,/,/
O=c1c2ccccc2nc(SCc2cn3ccsc3n2)n1-c1ccccc1F,0.000176,2.6,5.7,17.7,5.68*,14876*,1836,+
CCOc1ncccc1C(=O)NCC1COc2ccccc2O1 (stereo unspecified),-0.594,-1.6,16.5,13.6,12.6*,17888*,/,+
CCCSc1nc2c(cnn2-c2ccc(C)cc2)c(=O)[nH]1,-0.895,6.5,-14.9,10.8,10.4*,20136*,1696,+
CC1CC(=O)C2=C(C1)Nc1ccccc1N(C(=O)COc1ccccc1)C2c1ccco1 (stereo unspecified),2.58,5.7,12.5,0.4,14.3*,7072,1484,i
C/C(N)=C(/C#N)C(=O)COC(=O)COc1ccc(Cl)cc1C,0.332,/,/,/,/,/,/,/
CC(C)Oc1ccccc1C1CC(=O)Nc2cc3c(cc21)OCCO3 (stereo unspecified),-0.165,-0.8,14.5,16.5,2.33*,10132*,1612,i
O=C(Cc1ccccc1)N1CCCC(c2nc(-c3ccc(S(=O)(=O)N4CCCC4)cc3)no2)C1 (stereo unspecified),0.523,/,/,/,/,/,/,/
Cc1ccnn2c(-c3ccccc3)c3c(=O)n(C)c(=O)n(C)c3c12,-0.354,9.7,2.2,15.7,9.07*,12160*,1656,+
C/C(Cl)=C\Cn1c(N2CCCCCC2)nc2c1c(=O)n(C)c(=O)n2C,-0.356,5.5,-0.5,22.4,1.59,/,/,/
CCCSc1nc2c(cnn2-c2ccc(F)cc2)c(=O)[nH]1,-1.1,6.5,-0.5,11.0,/,/,/,/
Cc1sc2nc(SCC(=O)N3CCCC3)[nH]c(=O)c2c1C,1.1,10.0,1.2,12.7,/,/,/,/
Cc1ccc(-c2c3c(=O)n(C)c(=O)n(C)c3c3nnc4ccccc4n23)cc1,/,-2.3,5.2,12.2,0.662,/,/,/
O=C(CN1C(=O)C2C3C=CC(C3)C2C1=O)N1CC=C(c2ccccc2)CC1 (stereo unspecified),0.197,7.8,-3.1,-5.1,1.06,/,/,/
Cc1c(Br)c([N+](=O)[O-])nn1CC(=O)NCc1cccs1,0.232,/,/,/,/,/,/,/
CCOCC(=O)Nc1c(C(=O)OCC)oc2ccccc12,0.554,-0.2,-0.3,11.5,8.8*,17016*,1824,+
SMILES,DAT uptake mod,E coli RNAP,AP complement,HEK293 NFkB inh,D1 allo mod,D1 PAM confirm,D1 no dopamine,Isoprot counter
COc1cc(S(=O)(=O)N2CCCCCC2)ccc1-n1cnnn1,-0.93,/,/,/,/,/,/,/
O=C(c1cccc(F)c1)N1CCc2ccccc2C1,-0.714,9.5,8.3,6.1,4.61*,9556*,12280*,i
CCCn1c2ccccc2c2nc3ccccc3nc21,-0.0152,0.5,23.0,-0.3,5.71*,12892*,1720,+
Cc1ccc(S(=O)(=O)NCCCNC(=O)N2CCOCC2)cc1,1.49,0.9,7.2,-3.3,2.95*,5144,1760,i
Cc1[nH]n(-c2ccccc2)c(=O)c1S(=O)(=O)c1ccccc1,-1.11,2.8,3.9,21.2,4.08*,11060*,1692,i
COc1cc(OC)c(NC2=NCCCCC2)cc1Cl,0.711,-4.0,-16.5,9.3,-0.824,/,/,/
CCOC(=O)c1cc(C#N)c(N)nc1C,-0.672,7.2,18.8,18.7,4.56*,8556*,/,+
CCOC(=O)c1cc(CN2CCOCC2)oc1-c1ccccc1,-0.103,-0.3,11.1,20.2,3.96*,12300*,1700,+
CSc1nnc(-c2cccs2)n1-c1ccccc1,1.61,6.3,12.0,21.1,3.72*,17328*,1712,+
COc1ccc(-c2nnc(-c3cccs3)o2)cc1OC,-0.541,-8.0,-7.7,-21.8,4.63,/,/,/
CC12CC(c3ccccc3O1)C(C(=O)NCc1ccccc1)C(=O)N2 (stereo unspecified),0.00484,9.5,-5.0,-3.3,-0.897,/,/,/
Cc1ccc(N2CC(c3nc4ccccc4[nH]3)CC2=O)c(C)c1 (stereo unspecified),0.155,1.7,10.5,7.1,10.9*,6760,1648,i
CN(C)c1oc(-c2ccccc2)nc1C#N,-0.602,/,/,/,/,/,/,/
CC1CCN(c2nc3c(c(=O)[nH]c(=O)n3C)n2Cc2ccccc2)CC1,0.279,-2.0,-2.8,17.8,7.89*,16032*,1452,+
